Columns and labels:
Ileum [1] = assay: Inhibition of calcium-induced contraction in K+-depolarized guinea pig ileum at 10^-5 M relative to control; assay type: tissue-based; details: Cavia porcellus
How it was run: (§1)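 Isolated guinea-pig aortic strips and ileum longitudinal smooth muscle, depolarized with 80 mM K+. Calcium-induced contraction measured with cumulative compound addition. Percent inhibition relative to control. IC50 from log concentration–response curves by Probit analysis, n = 6–7; not calculated when maximum effect was <50%.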

[2] = system: Voltage-gated calcium channel; assay: Inhibition of K+-induced voltage gated calcium channel opening in human SH-SY5Y cells assessed as decrease in Ca2+ level at 10 uM after 10 mins by Fluo-4 dye-based fluorescence assay relative to control; assay type: cell-based
How it was run: (§2)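 Confluent SH-SY5Y cells (36–72 h after seeding) loaded with Fluo-4, washed with Krebs-HEPES, then incubated 10 min with compound or DMSO. Depolarized by injecting KCl to 70 mM and fluorescence followed for 2 min. Fmax taken after 5% Triton X lysis, Fmin after MnCl2. Ca2+ rise expressed against K+-induced rise without compound; blind testing, at least three independent experiments in triplicate, mean ± SEM. IC50 obtained by sigmoidal regression.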

[3] = Cytotoxicity against human SH-SY5Y cells assessed as cell viability at 10 uM after 48 hrs by MTT assay relative to control; assay type: cell-based; details: read-out: Activity
How it was run: (§3)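 SH-SY5Y cells seeded at 70 000 cells/well, exposed before confluence to compounds in MEM/F12 with 10% FBS for 24 h, then fresh medium with 1% FBS plus compounds for a further 24 h. MTT 1.2 mM for 2 h in dark; formazan dissolved in DMSO, absorbance at 540 nm. Viability expressed as percent of vehicle (DMSO)-treated cells; three independent experiments, mean ± SEM.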

Right cardiac atrium [4] = assay: Negative chronotropic activity in guinea pig spontaneously beating right atrium assessed as decrease in atrial rate at 10^-5 M; assay type: ADME, tissue-based, Cavia porcellus; parameters: scale not given: the % may be the effect or the level left; details: 10 µM
How it was run: (§4)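 Isolated spontaneously beating guinea-pig right atrium. Cumulative compound addition from 0.1 to 100 µM. Percent decrease in atrial rate, and in developed tension (n = 7–8), versus control. EC50 from log concentration–response curves by Probit analysis; not calculated when maximum effect was <50%.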

Aorta [5] = assay: Inhibition of calcium-induced contraction in K+-depolarized guinea pig aortic strips at 5 x 10^-5 M relative to control; assay type: tissue-based; details: Cavia porcellus; how it was run: as §1
Left cardiac atrium [6] = assay: Negative inotropic activity in guinea pig left atrium assessed as decrease in developed tension at 10^-5 M relative to control; parameters: scale not given: the % may be the effect or the level left; details: 10 µM
Right cardiac atrium [7] = assay: Negative inotropic activity in guinea pig spontaneously beating spontaneously beating right atrium assessed as decrease in developed tension; assay type: ADME, tissue-based; details: Cavia porcellus; how it was run: as §4
Left cardiac atrium [8] = assay: Negative inotropic activity in guinea pig left atrium assessed as decrease in developed tension; assay type: ADME, tissue-based; details: Cavia porcellus
Ileum [9] = assay: Inhibition of calcium-induced contraction in K+-depolarized guinea pig ileum; assay type: tissue-based; details: Cavia porcellus
[10] = system: Left cardiac atrium (Cavia porcellus); assay: Negative inotropic activity in guinea pig left atrium driven at 1 Hz assessed as decrease in developed tension at 10^-5 M; parameters: scale not given: the % may be the effect or the level left; details: 10 µM
[11] = Cytotoxicity against human SH-SY5Y cells assessed as cell viability at 30 uM after 48 hrs by MTT assay relative to control; assay type: cell-based; details: read-out: Activity; how it was run: as §3
[12] = molecular target: Voltage-gated calcium channel; assay: Inhibition of K+-induced voltage gated calcium channel opening in human SH-SY5Y cells assessed as decrease in Ca2+ level after 10 mins by Fluo-4 dye-based fluorescence assay; assay type: cell-based; how it was run: as §2
Right cardiac atrium [13] = assay: Negative inotropic activity in guinea pig spontaneously beating right atrium assessed as decrease in developed tension at 5 x 10^-5 M; assay type: ADME, tissue-based, Cavia porcellus; parameters: scale not given: the % may be the effect or the level left; details: 50 µM; how it was run: as §4
Left cardiac atrium [14] = assay: Negative inotropic activity in guinea pig left atrium assessed as decrease in developed tension at 5 x 10^-5 M relative to control; assay type: ADME, tissue-based, Cavia porcellus; parameters: scale not given: the % may be the effect or the level left; details: 50 µM
How it was run: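 Isolated guinea-pig left atrium driven at 1 Hz. Cumulative compound concentrations from 0.1 to 100 µM. Percent decrease in developed tension versus control, n = 5–6. EC50 from log concentration–response curves by Probit analysis, n = 6–7; not calculated when maximum effect was <50%.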

Ileum [15] = assay: Inhibition of calcium-induced contraction in K+-depolarized guinea pig ileum at 5 x 10^-5 M relative to control; assay type: tissue-based; details: Cavia porcellus; how it was run: as §1
[16] = molecular target: Glycogen synthase kinase-3 beta (Homo sapiens) (UniProt P49841); assay: Inhibition of GSK3beta (unknown origin) assessed as residual activity at 50 uM pre-incubated for 30 mins followed by ULight-GS (Ser641/pSer657) peptide substrate addition and measured after 1 hr by TR-FRET assay relative to control
Chain of Glycogen synthase kinase-3 beta (Homo sapiens) (P49841 whole entry, looked up): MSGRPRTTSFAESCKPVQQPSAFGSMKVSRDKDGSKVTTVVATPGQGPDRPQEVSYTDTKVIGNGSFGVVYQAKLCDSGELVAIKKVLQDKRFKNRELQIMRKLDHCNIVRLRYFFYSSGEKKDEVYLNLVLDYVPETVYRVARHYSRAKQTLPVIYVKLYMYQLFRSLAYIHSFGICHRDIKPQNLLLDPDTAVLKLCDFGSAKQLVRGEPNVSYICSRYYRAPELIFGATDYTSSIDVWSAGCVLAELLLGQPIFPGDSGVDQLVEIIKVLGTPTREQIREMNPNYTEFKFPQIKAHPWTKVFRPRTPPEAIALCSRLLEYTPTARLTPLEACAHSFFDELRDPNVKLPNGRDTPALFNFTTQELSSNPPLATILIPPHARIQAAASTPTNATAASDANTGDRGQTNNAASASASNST
How it was run: (§5)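 TR-FRET (LANCE Ultra) kinase assay at 22 °C in 50 mM HEPES pH 7.5, 1 mM EGTA, 10 mM MgCl2, 2 mM DTT, 0.01% Tween-20, 3% DMSO. GSK-3β (0.5 nM final) preincubated 30 min with compound; ATP 10 µM and ULight-GS peptide 50 nM (final) added for 1 h. Stopped with 24 mM EDTA plus 2 nM Eu-anti-phospho-GS antibody, 1 h. Read at ex 320 nm, em 615/665 nm. Residual activity relative to DMSO; three separate experiments, mean ± SD.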

Ileum [17] = assay: Inhibition of calcium-induced contraction in K+-depolarized guinea pig ileum at 10^-6 M relative to control; assay type: tissue-based; details: Cavia porcellus; how it was run: as §1
Right cardiac atrium [18] = assay: Negative chronotropic activity in guinea pig spontaneously beating right atrium assessed as decrease in atrial rate at 5 x 10^-5 M; assay type: ADME, tissue-based, Cavia porcellus; parameters: scale not given: the % may be the effect or the level left; details: 50 µM; how it was run: as §4
Ileum [19] = assay: Inhibition of calcium-induced contraction in K+-depolarized guinea pig ileum at […] relative to control; details: Cavia porcellus, read-out: INH
Right cardiac atrium [20] = assay: Negative chronotropic activity in guinea pig spontaneously beating right atrium assessed as decrease in atrial rate at 10^-7 M; assay type: ADME, tissue-based, Cavia porcellus; parameters: scale not given: the % may be the effect or the level left; details: 0.1 µM
Aorta [21] = assay: Inhibition of calcium-induced contraction in K+-depolarized guinea pig aortic strips at 10^-6 M relative to control; details: Cavia porcellus, read-out: INH
Right cardiac atrium [22] = assay: Negative chronotropic activity in guinea pig spontaneously beating right atrium assessed as decrease in atrial rate at 10^-6 M; assay type: ADME, tissue-based, Cavia porcellus; parameters: scale not given: the % may be the effect or the level left; details: 1 µM; how it was run: as §4
[23] = molecular target: Glycogen synthase kinase-3 beta (Homo sapiens) (UniProt P49841); assay: Inhibition of GSK3beta (unknown origin) assessed as residual activity at 3.12 uM pre-incubated for 30 mins followed by ULight-GS (Ser641/pSer657) peptide substrate addition and measured after 1 hr by TR-FRET assay relative to control; how it was run: as §5

SMILES	inhibition (INH) [2] [%]	Activity (Right cardiac atrium [4]) [%]	Activity (Left cardiac atrium [6]) [%]	EC50 (Right cardiac atrium [7]) [nM]	EC50 (Left cardiac atrium [8]) [nM]	EC50 (Ileum [9]) [nM]	Activity [10] [%]	IC50 [12] [nM]	Activity (Right cardiac atrium [13]) [%]	Activity (Left cardiac atrium [14]) [%]	viability at 48 h, 10 µM [3] [%]	inhibition at 50 µM (Aorta [5]) [%]	viability at 48 h, 30 µM [11] [%]	inhibition at 50 µM (Ileum [15]) [%]	further results
O=C1NC(=O)C2C3c4ccccc4C(c4cccc(Cl)c43)C12 (stereo unspecified)	37	37	93	1080	870	1180	94	11000			92	9	93		inhibition at 10 µM (Ileum [1]): 90%
Nc1cccc2c1C1c3ccccc3C2C2C(=O)NC(=O)C12 (stereo unspecified)	11	42		1870	1910	14700			92	82		8		97	
O=C1NC(=O)C2C1C1(Cl)c3ccccc3C2(Cl)c2ccccc21 (stereo unspecified)	38			470	220	490		15000	97	97	95	7	92		Activity [16]: 48%; inhibition at 1 µM (Ileum [17]): 68%
COC(=O)C1=C(C)NC(C)=C(C(=O)OC)C1c1ccccc1[N+](=O)[O-] [NIFEDIPINE]						1.5									inhibition at 0.005 µM (Ileum [19]): 70%; Activity (Left cardiac atrium [6]; Left cardiac atrium): 97%; Activity (Right cardiac atrium [20]): 85%; inhibition at 1 µM (Aorta [21]): 82%
COCCOC(=O)C1=C(C)NC(C)=C(C(=O)OC(C)C)C1c1cccc([N+](=O)[O-])c1 (stereo unspecified) [NIMODIPINE]	25							14000							

Continued, in another order:

inhibition (INH) [2] [%]	Activity (Right cardiac atrium [4]) [%]	Activity (Left cardiac atrium [6]) [%]	EC50 (Right cardiac atrium [7]) [nM]	EC50 (Left cardiac atrium [8]) [nM]	EC50 (Ileum [9]) [nM]	Activity [10] [%]	IC50 [12] [nM]	Activity (Right cardiac atrium [13]) [%]	Activity (Left cardiac atrium [14]) [%]	SMILES	viability at 48 h, 10 µM [3] [%]	inhibition at 50 µM (Aorta [5]) [%]	viability at 48 h, 30 µM [11] [%]	inhibition at 50 µM (Ileum [15]) [%]	further results
8			2180	3650	2510			93	79	CC(=O)Nc1ccc2c(c1)C1c3ccccc3C2C2C(=O)NC(=O)C12 (stereo unspecified)		10			inhibition at 10 µM (Ileum [1]): 67%; Activity (Right cardiac atrium [18]): 37%
39	47	80	2480	430	3330	87	15000			O=C1NC(=O)C2C3c4ccccc4C(c4ccc(Cl)cc43)C12 (stereo unspecified)	91	21	97		inhibition at 1 µM (Ileum [17]): 90%
0		65		320				34		CC(=O)Nc1cccc2c1C1c3ccccc3C2C2C(=O)NC(=O)C12 (stereo unspecified)		6		12	Activity (Right cardiac atrium [18]): 8%
20	33				770	4			11	CC(=O)c1ccc2c(c1)C1c3ccccc3C2C2C(=O)NC(=O)C12 (stereo unspecified)		18		85	
6			2200	1490	1270			79	74	Nc1ccc2c(c1)C1c3ccccc3C2C2C(=O)NC(=O)C12 (stereo unspecified)					inhibition at 10 µM (Ileum [1]): 90%; Activity (Right cardiac atrium [22]): 15%
56	45	76	510	1910	3670	85	9000			CCCCCCCNC(=O)C12c3ccccc3C(c3ccccc31)C1C(=O)NC(=O)C12 (stereo unspecified)	85	6	87	94	Activity [16]: 10%; Activity [23]: 55%
4			2870	850	12100			85	75	O=C1NC(=O)C2C1C1c3ccccc3C2(/C=N/Cc2ccccc2)c2ccccc21 (stereo unspecified)				85	Activity [16]: 51%; Activity (Right cardiac atrium [18]): 26%

— ChEMBL document CHEMBL4411273, “Polycyclic maleimide-based derivatives as first dual modulators of neuronal calcium channels and GSK-3β for Alzheimer's disease treatment” (Eur J Med Chem, 2019)
